Reference: ChEMBL document CHEMBL1129524, “Potent inhibitors of acyl-CoA:cholesterol acyltransferase. 2. Structure-activity relationships of novel N-(2,2-dimethyl-2,3-dihydrobenzofuran-7-yl)amides” (J Med Chem, 1996)

Legend:
O-acyltransferase = O-acyltransferase (Oryctolagus cuniculus, UniProt G1SFD9); assay: Inhibitory activity against Acyl coenzyme A:cholesterol acyltransferase 1 obtained from rabbit intestine microsomes
Summary of the method: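 Enzyme source was small-intestinal mucosa microsomes from cholesterol-fed rabbits. The substrate was [1-¹⁴C]oleoyl-CoA.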

Rattus norvegicus [1] = assay: Total cholesterol lowering activity tested by administered orally to rats at dose 10(mg/kg) once a day for 3 days; format: functional
Summary of the method: (§1)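 Male Wistar rats received the compound orally once daily for 3 days. Each night they ate a diet with 2% cholesterol, 1% cholic acid, 20% casein, 45% sucrose, 12% coconut oil, 4% KC flock, 1% vitamin mix, 7% mineral mix and 8% dried fish powder. Serum total cholesterol was then measured. Activity is the observed reduction as a percentage of the control-minus-normal difference.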

Rattus norvegicus [2] = species on record: Rattus norvegicus; assay: Inhibitory activity against foam cell formation (acetyl-LDL-induced cholesteryl ester accumulation) in rat peritoneal macrophages; format: functional
Summary of the method: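 Peritoneal macrophages were prepared from rats. The IC₅₀ was determined for inhibition of acetyl-human-LDL-induced cellular cholesteryl ester accumulation.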

Rattus norvegicus [3] = assay: Total cholesterol lowering activity tested by administered orally to cholesterol fed rats at dose 0.3(mg/kg) once a day for 3 days; format: functional; summary of the method: as §1
Rattus norvegicus [4] = assay: Total cholesterol lowering activity tested by administered orally to rats at dose 1(mg/kg) once a day for 3 days; format: functional; summary of the method: as §1
Rattus norvegicus [5] = assay: Total cholesterol lowering activity tested by administered orally to rats at dose 3(mg/kg) once a day for 3 days; format: functional; summary of the method: as §1
[6] = target: Sterol O-acyltransferase 1 (Oryctolagus cuniculus); assay: Inhibitory activity against Acyl coenzyme A:cholesterol acyltransferase 1 obtained from rabbit liver microsomes
Rattus norvegicus [7] = assay: Total cholesterol lowering activity tested by administered orally to cholesterol fed rats at dose 3(mg/kg) once a day for 3 days; format: functional; summary of the method: as §1

## CCCCCCCCCCC1(C(=O)Nc2c(C)ccc3c2OC(C)(C)C3)CCCC1
O-acyltransferase
  IC50: 240 nM
Rattus norvegicus [1]
  Change: -52%

## CCCCCCCCCCC1(C(=O)Nc2cccc3c2OC(C)(C)C3)CCCC1
O-acyltransferase
  IC50: 500 nM

## Cc1cc(C)c(NC(=O)C(C)(C)CCCCCOc2ccccc2)c2c1CC(C)(C)O2
O-acyltransferase
  IC50: 86 nM

## CCCCCCCCCCCCCCCC(=O)Nc1cccc2c1OC(C)(C)C2
O-acyltransferase
  IC50: 890 nM

## Cc1cc(C)c(NC(=O)C(C)(C)CCCCOc2ccc(Cl)cc2)c2c1CC(C)(C)O2
O-acyltransferase
  IC50: 330 nM
Rattus norvegicus [1]
  Change: -61%

## CCCCCCCCCCC(C)(C)C(=O)Nc1c(C)c(N(C)C)c(C)c2c1OC(C)(C)C2
Rattus norvegicus [2]
  IC50: 30 nM
Rattus norvegicus [3]
  Change: -71%
Rattus norvegicus [4]
  Change: -88%

## Cc1cc(C)c(NC(=O)C(C)(C)CCCCCCOCC(C)C)c2c1CC(C)(C)O2
Rattus norvegicus [1]
  Change: -62%

## CCCCCCCCCCOc1ccc(C(=O)Nc2c(C)cc(C)c3c2OC(C)(C)C3)cc1
Rattus norvegicus [5]
  Change: 0%
O-acyltransferase
  IC50: 30 nM

## CCCCCCCCCCCCOc1ccc(C(=O)Nc2c(C)cc(C)c3c2OC(C)(C)C3)cc1
O-acyltransferase
  IC50: 90 nM

## Cc1cc(C)c(NC(=O)C(C)(C)CCCCCCN2CCCCC2)c2c1CC(C)(C)O2
O-acyltransferase
  IC50: > 500 nM

## Cc1cc(C)c(NC(=O)C(C)(C)CCCCCCOc2ccc(Cl)cc2)c2c1CC(C)(C)O2
O-acyltransferase
  IC50: 76 nM
Rattus norvegicus [2]
  IC50: 1500 nM
Rattus norvegicus [3]
  Change: -64%
Rattus norvegicus [4]
  Change: -75%

## CCCCCCCCCCC(C)(C)C(=O)Nc1c(C)cc(C)c2c1OC(C)(C)C2
Rattus norvegicus [2]
  IC50: 650 nM
Rattus norvegicus [3]
  Change: -44%
Rattus norvegicus [4]
  Change: -61%

## Cc1cc(C)c(NC(=O)C(C)(C)CCCCCc2ccccc2)c2c1CC(C)(C)O2
O-acyltransferase
  IC50: 120 nM
Rattus norvegicus [1]
  Change: -66%

## CCCCCCCCCCCCCCCC(=O)Nc1c(C)cc(C)c2c1OC(C)(C)C2
O-acyltransferase
  IC50: 26 nM

## CCCCCCCCC(C)(C)C(=O)Nc1c(C)cc(C)c2c1OC(C)(C)C2
O-acyltransferase
  IC50: 140 nM

## Cc1cc(C)c(NC(=O)C(C)(C)CCCOc2ccc(Cl)cc2)c2c1CC(C)(C)O2
O-acyltransferase
  IC50: 260 nM

## Cc1cc(C)c(NC(=O)C(C)(C)CCCCc2ccccc2)c2c1CC(C)(C)O2
O-acyltransferase
  IC50: 210 nM

## CCCCCCCCCCC(C)(C)C(=O)Nc1c(OC)ccc2c1OCCC2=O
Rattus norvegicus [2]
  IC50: 160 nM
Rattus norvegicus [3]
  Change: -66%
[6]
  IC50: 16 nM

## CCCCCCCCCCC(C)(C)C(=O)Nc1c(C)c([N+](=O)[O-])c(C)c2c1OC(C)(C)C2
O-acyltransferase
  IC50: 36 nM

## Cc1cc(C)c(NC(=O)c2ccc(OCCCCCCOc3ccc(Cl)cc3)cc2)c2c1CC(C)(C)O2
O-acyltransferase
  IC50: > 200 nM

## CCCOCCCCCCOc1ccc(C(=O)Nc2c(C)cc(C)c3c2OC(C)(C)C3)cc1
O-acyltransferase
  IC50: > 200 nM

## CCCCCCCCCCCCC(C)(C)C(=O)Nc1c(C)cc(C)c2c1OC(C)(C)C2
O-acyltransferase
  IC50: 33 nM

## Cc1cc(C)c(NC(=O)C(C)(C)CCCCOCc2ccccc2)c2c1CC(C)(C)O2
Rattus norvegicus [1]
  Change: -50%

## CCCCCCCCCCC(C)(C)C(=O)Nc1c(C)c(N)c(C)c2c1OC(C)(C)C2
O-acyltransferase
  IC50: 59 nM

## CCCCCCCCCCC1(C(=O)Nc2c(C)cc(C)c3c2OC(C)(C)C3)CCCC1
O-acyltransferase
  IC50: 170 nM

## Cc1ccc(OCCCCCCC(C)(C)C(=O)Nc2c(C)cc(C)c3c2OC(C)(C)C3)cc1
O-acyltransferase
  IC50: 50 nM

## CCCCCCCCOc1ccc(C(=O)Nc2c(C)cc(C)c3c2OC(C)(C)C3)cc1
O-acyltransferase
  IC50: > 200 nM

## Cc1cc(C)c(NC(=O)C(C)(C)CCCCCCc2ccccc2)c2c1CC(C)(C)O2
O-acyltransferase
  IC50: 81 nM

## Cc1cc(C)c(NC(=O)C(C)(C)CCCc2ccc(CC(C)C)cc2)c2c1CC(C)(C)O2
Rattus norvegicus [5]
  Change: -57%
O-acyltransferase
  IC50: 40 nM

## Cc1cc(C)c(NC(=O)C(C)(C)CCCCCOc2ccc(Cl)cc2)c2c1CC(C)(C)O2
O-acyltransferase
  IC50: 150 nM
Rattus norvegicus [4]
  Change: -64%

## CCCCCCCCCCC(C)(C)C(=O)Nc1c(OC)cc(OC)cc1OC [CL-976]
Rattus norvegicus [2]
  IC50: 3800 nM
Rattus norvegicus [7]
  Change: -50%
